Values after ≈ are worked out from the molar mass of the structure shown. Active and inactive are the calls of the source. No cut-off for these calls is given here.
Tests used:
[1] = system: Candida albicans; assay: Antimicrobial activity against Candida albicans ATCC 90028; assay type: functional, organism-based
[2] = system: Cryptococcus neoformans; assay: Antimicrobial activity against Cryptococcus neoformans ATCC 90113; assay type: functional, organism-based
[3] = system: Leishmania donovani; assay: Antileishmanial activity against Leishmania donovani promastigotes after 72 hrs by almar blue assay; assay type: functional, organism-based
[4] = system: Staphylococcus aureus; assay: Antimicrobial activity against methicillin-resistant Staphylococcus aureus ATCC 43300; assay type: functional, organism-based
[5] = system: Vero; assay: Cytotoxicity against african green monkey Vero cells at 4.76 ug/ml after 48 hrs by neutral red assay; assay type: functional, cell-based; settings: Chlorocebus sabaeus
[6] = system: Plasmodium falciparum; assay: Antimalarial activity against chloroquine-resistant Plasmodium falciparum W2 by LDH activity; assay type: functional, organism-based
Procedure, shortened: (§1)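 Red cells infected with P. falciparum D6 or W2 (2% parasitemia, 2% hematocrit, RPMI 1640 with 10% human serum and 60 µg/mL amikacin) added to serially diluted samples. Gassed with 90% N2/5% O2/5% CO2 and held 37 °C for 72 h. Parasite LDH read with Malstat plus NBT/PES at 650 nm. IC50 from dose-response curves; artemisinin and chloroquine controls.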

[7] = system: Mycobacterium intracellulare; assay: Antimicrobial activity against Mycobacterium intracellular ATCC 23068; assay type: functional, organism-based
Procedure, shortened: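 M. intracellulare ATCC 23068 tested by a modified Franzblau method. […] Fluorescence read at 544ex/590em before and after incubation.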

[8] = system: Plasmodium falciparum; assay: Antimalarial activity against chloroquine-sensitive Plasmodium falciparum D6 as LDH activity; assay type: functional, organism-based; procedure, shortened: as §1
[9] = Cytotoxicity against african green monkey Vero cells after 48 hrs by neutral red assay; assay type: cell-based; settings: chlorocebus sabaeus
Procedure, shortened: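 Vero monkey kidney cells seeded at 25,000 cells/well and grown 24 h, then given samples at several concentrations for 48 h. Viable cells were counted by neutral red. IC50 was taken from dose-response curves, with doxorubicin as positive control.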

[10] = system: Plasmodium berghei; assay: Antimalarial activity as reduced parasitaemia on day 10 in Plasmodium berghei NK65 infected mice (Mus musculus) at 10 mg/kg peroral dose […] post infection; assay type: functional; design: scale not given: the % may be the effect or the level left; settings: route oral
Procedure, shortened: (§2)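 Peters 4-day suppressive test. Male Swiss Webster mice (18-20 g), 5 per group, infected ip with 2 X10^7 P. berghei NK-65 parasitized red cells. Compounds in 0.1N HCl given orally about 2 h post-infection, once daily on days 0-2; vehicle and β-arteether control groups. Parasitemia followed on Giemsa-stained tail blood smears up to day 28.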

[11] = system: Plasmodium berghei; assay: Antimalarial activity as reduced parasitaemia day 7 in Plasmodium berghei NK65 infected mice (Mus musculus) at 10 mg/kg peroral dose […] […]; assay type: functional; design: scale not given: the % may be the effect or the level left; settings: route oral; procedure, shortened: as §2
[12] = system: Plasmodium berghei; assay: Antimalarial activity as reduced parasitaemia at day 14 in Plasmodium berghei NK65 infected mice (Mus musculus) at 30 mg/kg peroral dose once daily for 3 days post infection; design: scale not given: the % may be the effect or the level left; settings: route oral
[13] = system: Plasmodium berghei; assay: Antimalarial activity as reduced parasitaemia at day 14 in Plasmodium berghei NK65 infected mice (Mus musculus) at 10 mg/kg peroral dose […]; assay type: functional; design: scale not given: the % may be the effect or the level left; settings: route oral; procedure, shortened: as §2
[14] = system: Plasmodium berghei; assay: Antimalarial activity as reduced parasitaemia at day 10 in Plasmodium berghei NK65 infected mice (Mus musculus) at 30 mg/kg peroral dose […] post infection; assay type: functional; design: scale not given: the % may be the effect or the level left; settings: route oral; procedure, shortened: as §2
[15] = system: Plasmodium berghei; assay: Antimalarial activity as reduced parasitaemia at day 7 in Plasmodium berghei NK65 infected mice (Mus musculus) at 30 mg/kg peroral dose […] post infection; assay type: functional; design: scale not given: the % may be the effect or the level left; settings: route oral; procedure, shortened: as §2
[16] = target: Glycogen synthase kinase-3 beta (Homo sapiens, UniProt P49841); assay: Inhibition of GSK3-beta
[17] = target: Glycogen synthase kinase-3 alpha (Homo sapiens, UniProt P49840); assay: Inhibition of GSK3alpha
Glycogen synthase kinase-3 alpha, sequence (P49840 whole entry): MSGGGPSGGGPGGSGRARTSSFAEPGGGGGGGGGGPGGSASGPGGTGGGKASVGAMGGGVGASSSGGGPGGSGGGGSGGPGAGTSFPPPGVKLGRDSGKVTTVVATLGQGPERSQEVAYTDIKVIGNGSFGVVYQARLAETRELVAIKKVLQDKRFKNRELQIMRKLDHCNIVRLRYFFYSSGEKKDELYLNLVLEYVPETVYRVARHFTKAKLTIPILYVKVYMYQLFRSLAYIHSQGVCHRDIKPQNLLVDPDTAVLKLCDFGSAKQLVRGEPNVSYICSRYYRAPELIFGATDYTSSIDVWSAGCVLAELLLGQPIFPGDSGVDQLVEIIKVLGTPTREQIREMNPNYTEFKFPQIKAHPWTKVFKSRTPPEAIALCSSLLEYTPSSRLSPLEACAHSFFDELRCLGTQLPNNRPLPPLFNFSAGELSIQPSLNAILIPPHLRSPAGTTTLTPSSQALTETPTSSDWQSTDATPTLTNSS

Glycogen synthase kinase-3 beta, sequence (P49841 whole entry): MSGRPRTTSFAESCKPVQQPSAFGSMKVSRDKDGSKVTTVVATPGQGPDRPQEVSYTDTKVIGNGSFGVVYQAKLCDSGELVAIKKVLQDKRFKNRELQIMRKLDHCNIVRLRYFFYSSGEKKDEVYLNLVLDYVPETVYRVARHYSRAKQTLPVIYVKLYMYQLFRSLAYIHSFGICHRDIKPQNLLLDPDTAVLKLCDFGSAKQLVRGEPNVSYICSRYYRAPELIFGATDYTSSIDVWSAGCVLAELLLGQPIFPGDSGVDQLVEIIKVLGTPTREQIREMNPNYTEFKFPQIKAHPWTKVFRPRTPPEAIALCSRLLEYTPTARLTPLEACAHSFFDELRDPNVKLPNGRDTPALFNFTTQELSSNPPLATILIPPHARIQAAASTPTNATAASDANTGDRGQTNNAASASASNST

C[C@@H]1[C@H](O)[C@@H](C)/C=C/C=C/C=C/C=C/C=C/C=C/C=C/[C@H](O[C@@H]2O[C@H](C)[C@@H](O)[C@H](N)[C@@H]2O)C[C@@H]2O[C@](O)(C[C@@H](O)C[C@@H](O)[C@H](O)CC[C@@H](O)C[C@@H](O)CC(=O)O[C@H]1C)C[C@H](O)[C@H]2C(=O)O [AMPHOTERICIN B]
IC50 [1]: 0.1 µg/mL (≈ 0.108 µM)
MIC [1]: 0.63 µg/mL (≈ 0.682 µM)
IC50 [2]: 1 µg/mL (≈ 1.08 µM)
MFC [2]: 2.5 µg/mL (≈ 2.71 µM)
MIC [2]: 2.5 µg/mL (≈ 2.71 µM)
IC50 [3]: 0.4 µg/mL (≈ 0.433 µM)
IC90 [3]: 0.36 µg/mL (≈ 0.39 µM)

CC(=O)Oc1cccc2c1[nH]c1c(C3=C[C@@]4(OC(C)=O)CC/C=C\CCCCN5CC[C@@H]3[C@]3(C[C@@H]6/C=C\CCCCN6[C@H]34)C5)nccc12 [8,12-DIACETOXYMANZAMINE A]
IC50 [1]: > 20 µg/mL
IC50 [4]: 2 µg/mL (≈ 3.08 µM)
MIC [4]: 5 µg/mL (≈ 7.71 µM)
IC50 [2]: > 20 µg/mL
MIC [2]: 10 µg/mL (≈ 15.4 µM)
Activity [5]: inactive
IC50 [3]: 16 µg/mL (≈ 24.7 µM)
IC90 [3]: 35 µg/mL (≈ 53.9 µM)
IC50 [6]: 1.2 µg/mL (≈ 1.85 µM)
IC50 [7]: 4.5 µg/mL (≈ 6.94 µM)
IC50 [8]: 1.3 µg/mL (≈ 2 µM)

COc1cccc2c1[nH]c1c(C3=C[C@@]4(O)CC/C=C\CCCCN5CC[C@@H]3[C@]3(C[C@@H]6/C=C\CCCCN6[C@H]34)C5)nccc12 [8-METHOXYMANZAMINE A]
IC50 [1]: 3 µg/mL (≈ 5.18 µM)
MFC [1]: > 20 µg/mL
MIC [1]: 10 µg/mL (≈ 17.3 µM)
IC50 [4]: 0.55 µg/mL (≈ 0.95 µM)
MFC [4]: > 20 µg/mL
MIC [4]: > 20 µg/mL
CC50 at 48 h ([9]; read-out: TC50): 980 µg/mL (≈ 1690 µM)
IC50 [2]: 2 µg/mL (≈ 3.46 µM)
IC50 [3]: 5 µg/mL (≈ 8.64 µM)
IC90 [3]: 24 µg/mL (≈ 41.5 µM)
IC50 [6]: 0.047 µg/mL (≈ 0.0812 µM)
IC50 [7]: 0.15 µg/mL (≈ 0.259 µM)
MBC [7]: 20 µg/mL (≈ 34.6 µM)
MIC [7]: 0.63 µg/mL (≈ 1.09 µM)
IC50 [8]: 0.037 µg/mL (≈ 0.0639 µM)

O=C(O)c1cn(C2CC2)c2cc(N3CCNCC3)c(F)cc2c1=O [CIPROFLOXACIN]
MFC [4]: 1 µg/mL (≈ 3.02 µM)
MIC [4]: 0.25 µg/mL (≈ 0.754 µM)
MBC [7]: > 20 µg/mL
MIC [7]: 0.5 µg/mL (≈ 1.51 µM)

Oc1cccc2c1[nH]c1c(C3=C[C@@]4(O)CC/C=C\CCCCN5CC[C@@H]3[C@]3(C[C@@H]6/C=C\CCCCN6[C@H]34)C5)nccc12
IC50 [1]: 10 µg/mL (≈ 17.7 µM)
MIC [1]: 5 µg/mL (≈ 8.85 µM)
Activity [10]: 35%
IC50 [4]: 6.5 µg/mL (≈ 11.5 µM)
CC50 at 48 h [9]: 1.1 µg/mL (≈ 1.95 µM)
Activity [11]: 57%
Activity [12]: 67%
Activity [13]: 32%
IC90 [3]: 11 µg/mL (≈ 19.5 µM)
IC50 [7]: 0.25 µg/mL (≈ 0.443 µM)
MIC [7]: 0.31 µg/mL (≈ 0.549 µM)
Activity [14]: 83%
Activity [15]: 100%

C[C@@H]1CC[C@H]2[C@@H](C)C(=O)O[C@@H]3O[C@@]4(C)CC[C@@H]1[C@]32OO4 [ARTEMISININ]
IC50 [6]: 0.0044 µg/mL (≈ 0.0156 µM)
IC50 [8]: 0.0043 µg/mL (≈ 0.0152 µM)

N=C(N)c1ccc(OCCCCCOc2ccc(C(=N)N)cc2)cc1 [PENTAMIDINE]
IC50 [3]: 0.9 µg/mL (≈ 2.64 µM)
IC90 [3]: 1.8 µg/mL (≈ 5.29 µM)

CC(=O)Oc1cccc2c1[nH]c1c(C3=C[C@@]4(O)CC/C=C\CCCCN5CC[C@@H]3[C@]3(C[C@@H]6/C=C\CCCCN6[C@H]34)C5)nccc12 [8-ACETOXYMANZAMINE A]
IC50 [1]: 1.5 µg/mL (≈ 2.47 µM)
MFC [1]: 5 µg/mL (≈ 8.24 µM)
MIC [1]: 2.5 µg/mL (≈ 4.12 µM)
Activity [10]: 51%
IC50 [4]: 0.5 µg/mL (≈ 0.824 µM)
MFC [4]: 20 µg/mL (≈ 33 µM)
CC50 at 48 h ([9]; read-out: TC50): 370 µg/mL (≈ 610 µM)
IC50 [2]: 1.5 µg/mL (≈ 2.47 µM)
MFC [2]: 5 µg/mL (≈ 8.24 µM)
MIC [2]: 2.5 µg/mL (≈ 4.12 µM)
Activity [11]: 61%
Activity [12]: 48%
Activity [13]: 8%
IC50 [3]: 3.4 µg/mL (≈ 5.6 µM)
IC90 [3]: 7 µg/mL (≈ 11.5 µM)
IC50 [6]: 0.03 µg/mL (≈ 0.0494 µM)
IC50 [7]: 0.1 µg/mL (≈ 0.165 µM)
MBC [7]: > 20 µg/mL
MIC [7]: 0.16 µg/mL (≈ 0.264 µM)
Activity [14]: 84%
Activity [15]: 93%
IC50 [8]: 0.0096 µg/mL (≈ 0.0158 µM)

O[C@]12C=C(c3nccc4c3[nH]c3ccccc34)[C@@H]3CCN(CCCC/C=C\CC1)C[C@@]31C[C@@H]3/C=C\CCCCN3[C@H]12 [MANZAMINE A]
Activity [10]: 100%
CC50 at 48 h ([9]; read-out: TC50): 680 µg/mL (≈ 1240 µM)
MIC [2]: 10 µg/mL (≈ 18.2 µM)
Activity [11]: 100%
Activity [13]: 90%
IC90 [3]: 1.8 µg/mL (≈ 3.28 µM)
IC50 [6]: 0.005 µg/mL (≈ 0.00911 µM)
IC50 [16]: 10 µM
IC50 [17]: 25 µM
MIC [7]: 0.63 µg/mL (≈ 1.15 µM)

Reference: ChEMBL document CHEMBL1155128, “Kinetic studies and bioactivity of potential manzamine prodrugs” (J Nat Prod, 2008)
